1 molecule from ChEMBL document CHEMBL2169861, “Synthesis and biological evaluation of novel unsaturated carboxysteroids as human 5α-reductase inhibitors: a legitimate approach” (Eur J Med Chem, 2012) can be followed below.

The test system of data set [1] is Rattus norvegicus. Nature of the data set: Anti-benign prostatic hyperplasia activity in Wistar rat assessed as reduction of adrenal weight gain per 100 gram of body weight at 1 mg/kg, po qd for 14 days measured on day 15. In kind it is functional. Summed up:
(§1)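 Mature male Wistar rats, acclimatised one month, dosed orally once daily for 14 days with suspension in 0.50% carboxymethylcellulose at 5 ml/kg; vehicle controls; 5 rats/group. Killed under ether on day 15, 24 h after last dose; organs dissected free of fat and connective tissue, weighed, expressed per 100 g body weight. Mean ± SEM; one-way ANOVA with Dunnett's test.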

The test system of data set [2] is Rattus norvegicus. As to the kind of experiment: Anti-benign prostatic hyperplasia activity in Wistar rat assessed as reduction of seminal vesicle weight gain per 100 gram of body weight at 1 mg/kg, po qd for 14 days measured on day 15. In kind it is functional. The procedure, abridged: as §1
Data set [3] concerns Rattus norvegicus. As to the kind of experiment: Anti-benign prostatic hyperplasia activity in Wistar rat assessed as reduction of liver weight gain per 100 gram of body weight at 1 mg/kg, po qd for 14 days measured on day 15. In kind it is functional. Summed up: as §1
Data set [4] has as its target T1, 3-oxo-5-alpha-steroid 4-dehydrogenase 1 (Homo sapiens) (UniProt P18405).
T1 sequence (whole entry): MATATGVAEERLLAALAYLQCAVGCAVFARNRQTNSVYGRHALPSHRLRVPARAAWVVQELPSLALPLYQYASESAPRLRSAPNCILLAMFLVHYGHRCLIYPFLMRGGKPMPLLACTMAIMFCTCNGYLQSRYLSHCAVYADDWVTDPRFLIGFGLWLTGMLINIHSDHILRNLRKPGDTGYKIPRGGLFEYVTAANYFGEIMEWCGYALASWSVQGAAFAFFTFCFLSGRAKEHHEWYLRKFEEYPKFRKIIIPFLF
As to the kind of experiment: Inhibition of human type-1 5-alpha reductase expressed in HEK293 cells using [3H]-androstenedione as substrate at 10 uM after 30 mins by HPLC analysis. In kind it is cell-based. The procedure, abridged: (§2)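 Lysates of 80% confluent HEK293 cells stably expressing human type I or type II cDNA (pRcCMV), sonicated in 300 mM saccharose, 5 mM Tris-HCl, 0.1 mM EDTA. Final 500 nM androstenedione with [3H]androstenedione, NADPH-regenerating system (0.55 mM NADP, 5 mM glucose-6-phosphate, G6PDH), 2% DMSO; 30 min, 37 °C. Ether-extracted; conversion quantified by radio-HPLC on C8.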

Data set [5] concerns Rattus norvegicus. As to the kind of experiment: Anti-benign prostatic hyperplasia activity in Wistar rat assessed as reduction of dorsal prostate weight gain at 1 mg/kg, po qd for 14 days measured on day 15. In kind it is functional, Prostate gland. More on the design: scale not given: the % may be the effect or the level left. The procedure, abridged:
as §1

In data set [6] the target is T2, 3-oxo-5-alpha-steroid 4-dehydrogenase 2 (Homo sapiens) (UniProt P31213).
T2 sequence (whole entry): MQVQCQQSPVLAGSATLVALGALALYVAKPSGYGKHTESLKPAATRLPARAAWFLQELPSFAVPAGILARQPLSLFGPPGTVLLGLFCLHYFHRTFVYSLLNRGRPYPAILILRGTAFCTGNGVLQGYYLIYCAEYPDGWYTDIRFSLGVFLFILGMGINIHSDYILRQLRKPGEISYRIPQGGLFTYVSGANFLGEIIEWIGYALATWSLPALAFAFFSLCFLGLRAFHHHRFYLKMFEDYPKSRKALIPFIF
As to the kind of experiment: Inhibition of human type-2 5-alpha reductase expressed in HEK293 cells using [3H]-androstenedione as substrate at 10 uM after 30 mins by HPLC analysis. In kind it is cell-based. Summed up: as §2

Data set [7] relates to Rattus norvegicus. Nature of the data set: Toxicity in Wistar rat assessed as mortality at 1 mg/kg, po qd for 14 days measured on day 15. It counts as organism-based. As to conditions: in vivo, 336 h. More on the design: dose 1 mg/kg, route oral. Summed up:
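Mature male Wistar rats, acclimatised one month, dosing begun after 9 weeks. Compound suspended in 0.50% carboxymethylcellulose sodium and given orally at 5 ml/kg once daily for 14 days. Vehicle-only control group, 5 animals per group. Mortality recorded over treatment. Rats weighed and killed under ether anaesthesia on day 15, 24 h after the last dose.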

The test system of data set [8] is Rattus norvegicus. Nature of the data set: Anti-benign prostatic hyperplasia activity in Wistar rat assessed as reduction of epididymis weight gain at 1 mg/kg, po qd for 14 days measured on day 15. In kind it is functional. More on the design: scale not given: the % may be the effect or the level left. The procedure, abridged: as §1
Data set [9] has as its system Rattus norvegicus. Nature of the data set: Anti-benign prostatic hyperplasia activity in Wistar rat assessed as reduction of testis weight gain per 100 gram of body weight at 1 mg/kg, po qd for 14 days measured on day 15. In kind it is functional. Summed up:
as §1

For data set [10], the target named is T1, 3-oxo-5-alpha-steroid 4-dehydrogenase 1 (Homo sapiens). Nature of the data set: Inhibition of human type-1 5-alpha reductase expressed in HEK293 cells using [3H]-androstenedione as substrate at 2 uM after 30 mins by HPLC analysis. In kind it is cell-based. The procedure, abridged:
as §2

In data set [11] the test system is Rattus norvegicus. As to the kind of experiment: Anti-benign prostatic hyperplasia activity in Wistar rat assessed as reduction of ventral prostate weight gain at 1 mg/kg, po qd for 14 days measured on day 15. More on the design: scale not given: the % may be the effect or the level left. In kind it is functional, Prostate gland. The procedure, abridged: as §1

The test system of data set [12] is Rattus norvegicus. Nature of the data set: Anti-benign prostatic hyperplasia activity in Wistar rat assessed as reduction of vas deferens weight gain at 1 mg/kg, po qd for 14 days measured on day 15. It counts as functional. More on the design: scale not given: the % may be the effect or the level left. Summed up: as §1
Data set [13] concerns Rattus norvegicus. Nature of the data set: Anti-benign prostatic hyperplasia activity in Wistar rat assessed as reduction of body weight gain at 1 mg/kg, po qd for 14 days measured on day 15. It counts as functional. More on the design: scale not given: the % may be the effect or the level left. The procedure, abridged:
as §1

Each structure is given as a SMILES string.

For the molecule `CN1C(=O)CC[C@H]2[C@@H]3CC=C4C=C(C#N)CC[C@]4(C)[C@H]3CC[C@@]21C`, the Activity in [1] is reported as 21.311 mg; in data set [2] it was 223.05 mg; in [3], 4.861 g; in [5] it was -8.07%; in [7], “Non-toxic”; in [8], 10.11%. The Activity in [9] came to 932.988 mg; in data set [11], 6.72%; in [12], 14.58%; in data set [13] it was 6.767%. The inhibition in data set [4] was found to be 93%; in [6] it was 13.5%; in data set [10], 64%.

What is called inhibition is the percentage by which the read-out fell short of the control.
